Where “and” joins values, the source holds several entries; their conditions need not be identical. Equal values may be shown once. Calls of active or inactive are those of the source.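 Rule for the calls: active = inhibition above 20% at 50 µM; inactive = the rest.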
Target: Kelch-like ECH-associated protein 1 (Homo sapiens) (UniProt Q14145)
Test: Keap1 Kelch binding to Nrf2 peptide inhibition, confirmation, orthogonal assay for Keap1-Nrf2 interaction inhibitor project, biophysical, competitive SPR, dry powder (AID 651876)
Details: stronger effect = higher value
Summary of the method: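 System – Keap1 Kelch domain, biochemical · Probe or stimulus – biotinylated 16mer Nrf2 peptide captured on streptavidin CM5 surface · Timing – room-temperature preincubation, 25 °C binding · Signal – Double-referenced surface plasmon resonance, initial association-phase slopes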

Chain of Kelch-like ECH-associated protein 1 (Homo sapiens) (Q14145 whole entry, looked up): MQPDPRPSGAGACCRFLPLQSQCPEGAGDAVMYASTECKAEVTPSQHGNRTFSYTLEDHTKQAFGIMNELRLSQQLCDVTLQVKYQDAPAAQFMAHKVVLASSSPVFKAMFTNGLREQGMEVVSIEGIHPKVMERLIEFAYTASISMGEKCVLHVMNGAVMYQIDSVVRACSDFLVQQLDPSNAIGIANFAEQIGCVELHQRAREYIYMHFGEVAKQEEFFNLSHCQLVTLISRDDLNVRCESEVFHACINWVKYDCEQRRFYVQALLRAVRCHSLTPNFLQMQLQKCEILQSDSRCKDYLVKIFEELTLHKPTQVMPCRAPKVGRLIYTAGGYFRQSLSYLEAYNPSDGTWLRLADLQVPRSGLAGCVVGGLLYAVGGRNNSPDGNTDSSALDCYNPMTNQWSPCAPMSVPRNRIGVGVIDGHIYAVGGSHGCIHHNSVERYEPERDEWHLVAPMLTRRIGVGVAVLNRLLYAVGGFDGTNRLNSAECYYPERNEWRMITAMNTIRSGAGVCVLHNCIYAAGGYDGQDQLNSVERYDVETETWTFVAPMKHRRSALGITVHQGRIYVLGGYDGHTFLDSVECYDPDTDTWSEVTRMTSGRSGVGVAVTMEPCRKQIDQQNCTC

Compound	inhibition (at 50 µM)	inhibition (inhibition, at 5 µM)
NC(=O)c1ccccc1C(=O)NC[C@@H]1c2ccccc2CCN1C(=O)[C@@H]1CCCC[C@@H]1C(=O)O	83%	38.6%
COC(=O)C1CCCCC1C(=O)N1CCc2ccccc2C1CN1C(=O)c2ccccc2C1=O (stereo not given)	6.8% (inactive)	3.3%
O=C(O)CCC(=O)N1CCc2ccccc2C1CN1C(=O)c2ccccc2C1=O (stereo not given)	11.4% (inactive)	-2.3%
Cc1ccc(S(=O)(=O)NC[C@@H]2c3ccccc3CCN2C(=O)[C@@H]2CCCC[C@@H]2C(=O)O)c(C)c1	17.1% (inactive)	0.1%
O=C(NC[C@@H]1c2ccccc2CCN1C(=O)[C@@H]1CCCC[C@@H]1C(=O)O)c1ccc(CCl)cc1	22.7%	-1%
O=C(NC[C@@H]1c2ccccc2CCN1C(=O)[C@@H]1CCCC[C@@H]1C(=O)O)c1ccccc1CO	39.3%	7.3%
O=C(O)c1ccccc1C(=O)NC[C@@H]1c2ccccc2CCN1C(=O)[C@@H]1CCCC[C@@H]1C(=O)O	9.5% (inactive)	0.9%
O=C(NCCc1ccccc1)c1ccccc1C(=O)NC[C@@H]1c2ccccc2CCN1C(=O)C1CCCCC1C(=O)O (stereo not given in full)	47.1%	3.3%
O=C1c2ccccc2C(=O)N1C[C@@H]1c2ccccc2CCN1C(=O)C1CCCCC1	2.1% (inactive)	-0.3%
O=S(=O)(Nc1nc(NCC2CCCCC2)nc2ccccc12)c1ccccc1	7% (inactive)	-1.7%
O=C(O)[C@H]1CCCC[C@H]1C(=O)N1CCc2ccccc2[C@H]1CNS(=O)(=O)c1ccccc1	12.9% (inactive)	-3.1%
O=C(O)[C@H]1CCCC[C@H]1C(=O)N1CCc2ccccc2[C@H]1CNS(=O)(=O)c1ccc([N+](=O)[O-])cc1	26.7%	4%
O=C(Cc1ccccc1)NC[C@@H]1c2ccccc2CCN1C(=O)[C@@H]1CCCC[C@@H]1C(=O)O	36.9%	7%
COC(=O)[C@H]1CCCC[C@H]1C(=O)N1CCc2ccccc2[C@H]1CN1C(=O)c2ccccc2C1=O	1.6% (inactive)	-0.6%
Cc1ccc(S(=O)(=O)NC(=O)[C@@H]2c3ccccc3CCN2C(=O)[C@@H]2CCCC[C@@H]2C(=O)O)cc1	–	0.2% and -3.9%
C=CC(=O)NC[C@@H]1c2ccccc2CCN1C(=O)[C@@H]1CCCC[C@@H]1C(=O)O	1.1% (inactive)	-5.2%
O=C(O)CC(=O)N1CCc2ccccc2C1CN1C(=O)c2ccccc2C1=O (stereo not given)	2.1% (inactive)	-2.4%
Cc1ccc(S(=O)(=O)NNc2nc(N3CC(O)CC3C(=O)O)nc3ccccc23)cc1 (stereo not given)	-0.9% (inactive)	-1.1%
O=C(O)C1CCCCC1C(=O)N1CCc2ccccc2C1CN1Cc2ccccc2C1=O (stereo not given)	77.7%	27.7%
O=C(O)C1CCCCC1C(=O)N1CCc2ccccc2[C@H]1C(=O)NC12CC3CC(CC(C3)C1)C2 (stereo not given in full)	-0.6% (inactive)	-11.6%
COc1ccccc1CCNC(=O)[C@@H]1c2ccccc2CCN1C(=O)C1CCCCC1C(=O)O (stereo not given in full)	-4.2% (inactive) and -2.2% (inactive)	-12.8% and -7.2%
O=C(NCCCN1CCOCC1)c1ccccc1C(=O)NC[C@@H]1c2ccccc2CCN1C(=O)C1CCCCC1C(=O)O (stereo not given in full)	43.8%	6.9%

Compound	inhibition (at 50 µM)	inhibition (inhibition, at 5 µM)
O=C(O)[C@H]1C2C=CC(C2)[C@H]1C(=O)N1CCc2ccccc2C1CN1C(=O)c2ccccc2C1=O (stereo not given in full)	42.4%	4.9%
O=C(O)C1CCCCC1C(=O)Nc1ccccc1CN1C(=O)c2ccccc2C1=O (stereo not given)	5.5% (inactive)	3.8%
O=C(O)C1CCCCC1C(=O)N1CCc2ccccc2C1CN1C(=O)[C@H]2CCCC[C@H]2C1=O (stereo not given in full)	65.5%	19.1%
O=C(O)C1CCCCC1C(=O)N1CCc2ccccc2[C@H]1C(=O)NCCc1ccccc1 (stereo not given in full)	-3.7% (inactive)	-5.5%
O=C(NC[C@@H]1c2ccccc2CCN1C(=O)[C@@H]1CCCC[C@@H]1C(=O)O)OCC1c2ccccc2-c2ccccc21	3.6% (inactive)	5%
NC(=O)[C@H]1CCCC[C@H]1C(=O)N1CCc2ccccc2[C@H]1CN1C(=O)c2ccccc2C1=O	36.7%	5.6%
O=C(O)C1CCCCC1C(=O)N1CCc2ccccc2C1CN1C(=O)Cc2ccccc2C1=O (stereo not given)	77%	36.6%
O=C(O)[C@H]1CCCC[C@H]1C(=O)NC(CN1C(=O)c2ccccc2C1=O)c1ccccc1 (stereo not given in full)	0.3% (inactive)	0.3%
O=C(O)C1CCCCC1C(=O)NCC1c2ccccc2CCN1C(=O)Cc1ccccc1 (stereo not given)	-4% (inactive)	3.3%
O=C(O)[C@@H]1CCCN1C(=O)N1CCc2ccccc2[C@H]1CN1C(=O)c2ccccc2C1=O	30.3%	1.7%
O=C(O)c1ccccc1C(=O)N1CCc2ccccc2C1CN1C(=O)c2ccccc2C1=O (stereo not given)	9.9% (inactive)	1.9%
O=C(NCCO)c1ccccc1C(=O)NC[C@@H]1c2ccccc2CCN1C(=O)C1CCCCC1C(=O)O (stereo not given in full)	32.1%	7.5%
O=C(O)C1CCCCC1C(=O)N1CCc2ccccc2C1CN1C(=O)c2ccccc2S1(=O)=O (stereo not given)	68.1%	18.5%
O=C(O)[C@H]1CCCC[C@H]1C(=O)N1CCc2ccccc2C1CCN1C(=O)c2ccccc2C1=O (stereo not given in full)	8.8% (inactive) and 2.3% (inactive)	-2.2% and 0.5%
O=C(O)/C=C\C(=O)N1CCc2ccccc2C1CN1C(=O)c2ccccc2C1=O (stereo not given)	21.5%	1.1%
O=C(O)C1CCCCC1C(=O)N1CCc2ccccc2C1c1ccccc1 (stereo not given)	3.2% (inactive)	-2%
O=C(NC[C@@H]1c2ccccc2CCN1C(=O)[C@@H]1CCCC[C@@H]1C(=O)O)c1ccccc1	-3.5% (inactive)	1.5%
O=C(O)[C@H]1CCCC[C@H]1C(=O)N1CCC2=C(CCCC2)C1CN1C(=O)c2ccccc2C1=O (stereo not given in full)	–	12.5% and -3.6%
O=C(O)[C@H]1CCCC[C@H]1C(=O)N1CCc2ccccc2[C@H]1CNc1nc(Cl)nc2ccccc12	3.7% (inactive)	-1.3%
O=C1c2ccccc2C(=O)N1CC1=NCCc2ccccc21	-0.2% (inactive)	1.1%
O=C(O)C1CCCCC1C(=O)N1CCCCC1CN1C(=O)c2ccccc2C1=O (stereo not given)	13.5% (inactive)	0.4%
O=C(O)CCCC(=O)N1CCc2ccccc2C1CN1C(=O)c2ccccc2C1=O (stereo not given)	2.3% (inactive)	6.4%

Second part, the compound after the results:

inhibition (at 50 µM)	inhibition (inhibition, at 5 µM)	Compound
8.32% (inactive)	11.9%	CCOC(=O)C(C(=O)OCC)c1cc(CN2C(=O)c3ccccc3C2=O)c2ccccc2n1
7.85% (inactive)	-2.91%	O=C(Oc1cc(CN2C(=O)c3ccccc3C2=O)c2ccccc2[n+]1[O-])c1cccc(Cl)c1
86.4%	49.5%	Cc1ccccc1S(=O)(=O)Nc1cc(C(C(=O)OC(C)C)C(=O)C(F)(F)F)c(O)c2ccccc12 (stereo not given)
93.1%	65.9%	COC(=O)C(C(=O)OC)c1cc(NS(=O)(=O)c2c(C)cc(C)cc2C)c2ccccc2c1O
97%	57.8%	Cc1ccc(S(=O)(=O)Nc2cc(C(C(=O)OC(C)C)C(=O)C(F)(F)F)c(O)c3ccccc23)c(C)c1 (stereo not given)
1.9% (inactive)	-4.5%	Cc1cc(C)c(S(=O)(=O)Nc2nc(C(C(=O)OC(C)C)C(=O)C(F)(F)F)nc3ccccc23)c(C)c1 (stereo not given)
59%	12.7%	CC(C)OC(=O)C(C(=O)C(F)(F)F)c1cc(NS(=O)(=O)c2ccccc2)c2ccccc2c1O (stereo not given)
-2.5% (inactive)	-6%	CCOC(=O)C(C(=O)OCC)c1nc(NS(=O)(=O)c2c(C)cc(C)cc2C)c2ccccc2n1
80.3%	30.2%	Cc1ccc(S(=O)(=O)Nc2cc(C(C(=O)OC(C)C)C(=O)C(F)(F)F)c(O)c3ccccc23)cc1 (stereo not given)
8% (inactive)	0%	COc1ccc(CCN=C2C=C(NS(=O)(=O)c3c(C)cc(C)cc3C)c3ccccc3C2=O)cc1
4.8% (inactive)	3.9%	CCOC(=O)C(C(=O)OCC)c1cc(CNS(=O)(=O)c2ccc(C)cc2C)c2ccccc2n1
6.8% (inactive)	3.6%	Cc1cc(C)c(S(=O)(=O)Nc2nc(NCCO)nc3ccccc23)c(C)c1
28.3%	4.9%	Cc1ccc(S(=O)(=O)NNc2nc(C(C(=O)OC(C)C)C(=O)C(F)(F)F)nc3ccccc23)cc1 (stereo not given)
3.3% (inactive)	1%	CC(C)CNc1nc(NS(=O)(=O)c2ccccc2)c2ccccc2n1
13.9% (inactive)	9.6%	CC(=O)Nc1cc(NS(=O)(=O)c2c(C)cc(C)cc2C)c2ccccc2c1O
105%	79.7%	Cc1cc(C)c(S(=O)(=O)Nc2cc(C(C(=O)OC(C)C)C(=O)C(F)(F)F)c(O)c3ccccc23)c(C)c1 (stereo not given)
7.1% (inactive)	4.69%	Cc1cc(C)c(S(=O)(=O)Nc2cc(C(C(=O)OCc3ccccc3)C(=O)OCc3ccccc3)c(O)c3ccccc23)c(C)c1
4.3% (inactive)	5.5%	CCOC(=O)Cc1nc(NS(=O)(=O)c2c(C)cc(C)cc2C)c2ccccc2n1
1.5% (inactive)	-0.6%	Cc1cc(C)c(S(=O)(=O)Nc2ncnc3ccccc23)c(C)c1
-9.9% (inactive)	-3.5%	Cc1ccc(S(=O)(=O)NNc2nc(NCC(N)=O)nc3ccccc23)cc1
3.5% (inactive)	3.1%	O=C1c2ccccc2C(=O)N1CC1c2ccccc2CCN1C(=O)Cc1ccccc1 (stereo not given)
8.5% (inactive)	1.1%	COC(=O)CNc1nc(NS(=O)(=O)c2c(C)cc(C)cc2C)c2ccccc2n1
